# Paper PMC7702297 (Journal of the American Chemical Society, 2020)
# Where two headings read alike, the source gives them in different places.
# Key:
# [1] = test system: RAW 264.7 macrophage cells; test: Protection from PMA-induced cytotoxicity; assay type: cell-based
# [2] = H2S release measured with H2S-sensitive electrochemical probe; assay type: physicochemical
# [3] = Conventional and cryogenic TEM of self-assembled nanostructures; assay type: physicochemical
# [4] = Nile Red assay, critical aggregation concentration; assay type: physicochemical; conditions: Nile Red fluorescence; 10 mM phosphate buffer pH 7.4, room temperature
# Method in brief: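 Test compound dissolved in 10 mM phosphate buffer pH 7.4 at room temperature, where it self-assembles. Nile Red fluorescence intensity was recorded across a series of test compound concentrations. CAC was calculated from the rise in intensity with concentration, taken as Nile Red solubilisation in the hydrophobic domain.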
# [5] = Static light scattering; assay type: physicochemical; conditions: average
# [6] = test system: RAW 264.7 cells; test: Cytotoxicity
# [7] = test system: RAW 264.7 macrophage cells; test: Intracellular ROS by DHE fluorescence in PMA-treated macrophages; assay type: cell-based; conditions: PMA 1 μg/mL 3 h; DHE 10 μM 30 min
# [8] = PMA 2 μg/mL 3 h, Cys 800 μM, AdKOKOEE and AdKSKSE 200 μM (+ Cys), GYY4137 and Na2S 400 μM, Figure 4B
# [9] = conventional and cryo-TEM, PB 10 mM pH 7.4, 1 mM
compound,measurement,setting,value
"[Na+].[Na+].[S-2] [Na2S, sodium sulfide, reference compound]",protective effect on viability of PMA-treated cells,[1],Neither affected cell viability
"N[C@@H](CS)C(=O)O [Cys, cysteine, reference compound]",protective effect on viability of PMA-treated cells,[1]; [8],Neither treatment with Cys alone nor treatment with a combination of the non-H2S-releasing control peptide (AdKOKOEE) and Cys showed any protective effect
AdKSKSE,H2S release rate relative to AdKsKsEE,"[2]; Figure S13, both contain two SATO units and release similar amounts",somewhat faster
same,protective effect on viability of PMA-treated cells,[1]; [8],"some cell protective ability, but it was not as good as AdKSKSEE"
same,average length of short nanoworms,"[3]; conventional TEM, UA stained, PB 10 mM pH 7.4, 100 μM",33±2 nm
AdKOKOEE,protective effect on viability of PMA-treated cells,[1]; [8],Neither treatment with Cys alone nor treatment with a combination of the non-H2S-releasing control peptide (AdKOKOEE) and Cys showed any protective effect
"C1COCCN1.COc1ccc(P(=S)(S)N2CCOCC2)cc1 (stereo not drawn) [GYY4137, reference compound]",protective effect on viability of PMA-treated cells,[1],Neither affected cell viability
AdKSKSEE,critical aggregation concentration (CAC),[4],27 µM
same,H2S release peaking time,"[2]; PHDC 1 mM + Cys 4 mM in PB at rt, electrochemical probe, average of three runs",125 ± 15 min
same,H2S release without Cys,"[2]; PHDC 1 mM in PB at rt, no Cys, electrochemical probe",minimal H2S was detected
same,cell viability on co-treatment with PMA,"[1]; PMA 2 μg/mL, AdKSKSEE 200 μM + Cys 800 μM, 3 h, three experiments with five replicates",95%
same,average external diameter of crescent nanostructures,[3]; [9],28±3 nm
same,average width of crescent nanostructures,[3]; [9],5±1 nm
same,"aggregation number, estimate from nanocrescent volume",[3]; nanocrescent volume from TEM dimensions divided by estimated molecular volume,560
same,aggregation number (molecules per crescent nanostructure),[5],600
"CCCCCCCCCCCCCC(=O)O[C@@H]1[C@@H](C)[C@@]2(O)[C@@H](C=C(CO)C[C@]3(O)C(=O)C(C)=C[C@@H]23)[C@@H]2C(C)(C)[C@]12OC(C)=O [PMA, phorbol 12-myristate 13-acetate]",concentration inducing significant cytotoxicity,[6]; Figure 4A,≥ 1000 ng/mL
same,cell viability after PMA alone,[6]; PMA 2 μg/mL,67%
same,"ROS level (DHE red fluorescent signal) after PMA alone, versus untreated cells",[7],much brighter
